Source: PubChem
FGF22 binding = binders of recombinant human FGF22 by thermal shift | SYPRO orange fluorescence; percent of sucrose octasulfate shift, DMSO zero | activity (Tm shift, normalised), % at 9.99 µM | actives 1.5% (n = 340,000) | AID 651658;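 active = mean Tm shift, scaled 0 neutral to 100 positive control, at about 1.3% or above, every replicate too, limit read from the data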
Target sequence (Q9HCT0 whole entry, looked up): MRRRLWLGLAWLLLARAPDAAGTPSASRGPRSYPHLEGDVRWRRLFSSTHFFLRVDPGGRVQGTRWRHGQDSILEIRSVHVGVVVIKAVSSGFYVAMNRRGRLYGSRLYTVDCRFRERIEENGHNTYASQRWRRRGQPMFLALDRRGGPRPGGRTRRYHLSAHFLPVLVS
ARNT-TACC3 inh = ARNT/TACC3 interaction disruption | AlphaScreen His-ARNT PAS-B/GST-TACC3 binding, luminescence; TACC3 fragment carries E629A point mutation | AID 623870 | inhibition, % at 9.99 µM | actives 0.66% (n = 390,000);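 active = mean inhibition of replicates at least 50% and at least half of replicates each reaching 50%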;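 also: 0% = complete ARNT plus TACC3 wells and 100% = ARNT alone without TACC3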
FN deposition inh = fibronectin deposition inhibition | AH1F fibroblasts, Alexa488-fibronectin deposition fluorescence, overnight | inhibition, % at 12.6 µM | actives 0.086% (n = 350,000) | AID 743247;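 active = mean inhibition across replicates of 30% or more, regardless of how many single replicates reach that level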;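 also: positive control wells lacked labelled fibronectin entirely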
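Material: AH1F fibroblasts assembling fluorescent fibronectin matrix; amount: 10000 AH1F cells/well; medium: DMEM, 2% serum; reagent: Alexa488-fibronectin, 24 nM final in well; dosing: single compound dose, delivered by pin transfer; incubation: 1 h adhesion, overnight exposure; detection: fluorescence after three HBSS washes, excitation 485 nm, emission 525 nm; measure: fibronectin deposition inhibition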
AF4-AF9 inh = inhibitors of human MLL-AF4/AF9 interaction | AlphaScreen, biotin-AF4 peptide binding to FLAG-AF9 | actives 0.47% (n = 350,000) | inhibition, % at 10 µM | P42568;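 active = every replicate reaching a set inhibition limit, whatever the replicate mean, cut at about 25% in these data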;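 also: 0% = plate neutral control median and 100% = total signal loss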
ERp5 inh = blocks human ERp5 reductase activity on insulin; ERp5 insulin aggregation, absorbance 650 nm, 90 min; actives 0.05% (n = 350,000); inhibition, % at 9.99 µM;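 active = mean replicate inhibition above about 25%, with every replicate also reaching it, limit read from the data, passing the limit was not always enough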
PDI inh = inhibitors of human protein disulfide isomerase; PDI insulin aggregation turbidity, A650, 90 min; inhibition, % at 10 µM; actives 0.052% (n = 350,000); AID 588391;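 active = mean inhibition across replicates of 30% or more, whatever share of single replicates reach that level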
Target sequence (P07237 whole entry, looked up): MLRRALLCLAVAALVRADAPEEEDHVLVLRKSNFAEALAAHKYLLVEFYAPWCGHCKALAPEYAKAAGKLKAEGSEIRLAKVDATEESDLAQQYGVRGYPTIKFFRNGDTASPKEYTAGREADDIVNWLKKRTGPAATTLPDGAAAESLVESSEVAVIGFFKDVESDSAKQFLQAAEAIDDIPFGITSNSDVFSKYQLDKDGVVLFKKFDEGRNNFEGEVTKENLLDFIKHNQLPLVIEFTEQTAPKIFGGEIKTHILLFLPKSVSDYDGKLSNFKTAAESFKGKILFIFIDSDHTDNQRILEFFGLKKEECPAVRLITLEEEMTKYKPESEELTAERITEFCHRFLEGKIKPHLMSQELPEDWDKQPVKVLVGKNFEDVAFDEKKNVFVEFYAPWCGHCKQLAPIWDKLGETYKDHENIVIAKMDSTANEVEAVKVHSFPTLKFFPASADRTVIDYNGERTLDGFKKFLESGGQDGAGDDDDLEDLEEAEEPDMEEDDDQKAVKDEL
Active calls of the source: *; ? = inconclusive; / = no result given. Hits are enriched below; roughly 2.1% of the tested compounds scored in any of these assays.

SMILES | FGF22 binding | ARNT-TACC3 inh | FN deposition inh | AF4-AF9 inh | ERp5 inh | PDI inh
CCNC(=O)C[C@H]1CC[C@H]2[C@@H](COc3ccc(NC(=O)c4cc(C)on4)cc3C(=O)N2C)O1 | -0.1 | 6.7 | -2.8 | -1.1 | -2.8 | /
Cc1ccccc1NC1=C/C(=N\S(=O)(=O)c2cccs2)c2ccccc2C1=O | / | 16.3 | 52.2* | / | / | -3.7
COc1ccc(S(=O)(=O)N(C)C[C@H]2Oc3ccc(NS(=O)(=O)c4ccc(C)cc4)cc3C(=O)N([C@H](C)CO)C[C@H]2C)cc1 | -1.0 | / | / | 0.6 | 1.8 | /
CO[C@H]1CN(C)C(=O)c2cc(NC(=O)Nc3ccc(C(F)(F)F)cc3)ccc2OC[C@H](C)NC[C@@H]1C | 0.4 | 8.5 | -2.9 | 9.0 | -0.3 | /
Cc1ccc(-c2nc(C)c(C(=O)O)s2)cc1 | 43.4* | -6.0 | -10.3 | -3.3 | -0.6 | -0.2
CCN(CC)CCNC(=O)c1ccc(NC(=O)/C=C/c2ccc3ccccc3n2)cc1 | 1.6* | 1.5 | / | 12.2 | -11.0 | -1.4
CN1CCN(C(=O)C[C@H]2CC[C@@H]3[C@H](COc4ccc(NC(=O)C5CCCC5)cc4C(=O)N3C)O2)CC1 | 0.1 | / | -2.2 | 0.8 | -1.3 | /
Cc1ccc(NC(=O)CN(C)S(=O)(=O)c2cccc3cccnc23)cc1 | -0.1 | -3.9 | -5.0 | -3.3 | ? | 0.5
C=CCSc1nnc(NC(=O)COc2ccccc2)s1 | 0.1 | -6.2 | 34.0* | -1.8 | 4.9 | 1.7
CCC(=O)N1CC2(C1)[C@H](c1ccc(-c3ccc(C)cc3)cc1)[C@@H](CO)N2S(=O)(=O)CC | 0.9 | / | / | 2.4 | 4.5 | /
CC1(c2cccc(Br)c2)NC(=O)NC1=O (stereo not given) | 0.1 | -4.0 | 0.5 | -2.9 | -4.0 | -6.1
COc1ccc2nc(C)cc(N/N=C/c3cccc(OC)c3O)c2c1 | -0.7 | 44.6 | -7.5 | 25.5* | 6.4 | -0.6
CC1(C)Cc2c(sc(NC(=S)NC(=O)c3ccccc3)c2C(=O)O)CO1 | 43.7* | 2.6 | 5.6 | -3.8 | -1.6 | -1.6
COc1ccc(C(=O)c2c(C)c3cc(C)ccc3n2CC(O)CN2CCOCC2)cc1 (stereo not given) | 43.6* | 14.4 | 0.8 | 18.2 | 3.1 | ?
O=C1C[C@@H](c2ccc(O[C@@H]3O[C@H](CO)[C@@H](O)[C@H](O)[C@H]3O)cc2)Oc2cc(O)ccc21 | -0.1 | -1.2 | 16.5 | -1.3 | 3.2 | 35.7*
C[C@H]1CN([C@@H](C)CO)C(=O)Cc2cc(NC(=O)c3ccncc3)ccc2O[C@@H]1CN(C)S(=O)(=O)c1cn(C)cn1 | 0.0 | -10.9 | / | -3.1 | 9.7 | /
CCN1CCN(CCNC(=O)c2ccc3c(c2)N(Cc2ccc(F)cc2)C(=O)/C(=C/c2ccccc2)S3)CC1 | -0.7 | 35.0 | 8.4 | 58.2* | 0.9 | 15.6
CC(/C=C/c1ccco1)=N/NC(=O)OC(C)(C)C | 0.1 | -1.8 | -9.4 | 3.3 | -0.4 | 5.4
CCCCc1nc2sc3c(=O)n(N)cnc3c2c2c1CCC2 | 43.2* | 0.4 | -5.7 | -2.1 | 1.2 | 5.6
CC1(C)CC(=O)c2cnc3c(C#N)cnn3c2C1 | 43.7* | 0.6 | 7.1 | 0.4 | -3.7 | 2.2
C=CCNC(=O)/C(C#N)=C/c1ccccc1Cl | 43.3* | -14.8 | -3.2 | -2.3 | 0.4 | 1.0
O=C(N/N=C/c1ccccn1)c1cc([N+](=O)[O-])cc([N+](=O)[O-])c1 | 0.1 | 60.5* | 15.2 | 4.0 | 3.8 | -4.0
COc1ccc(C(=O)N/N=C(\C)c2ccccn2)cc1OC | 0.2 | 67.0* | / | -1.4 | 3.2 | -7.5
COc1ccc2c3c(n(C)c2c1)[C@H](CO)N(Cc1cccnc1)CC31CCN(C(=O)NC(C)C)CC1 | / | / | -1.1 | / | / | /
CC1OC(OCC2OC(Oc3c(-c4ccc(O)cc4)oc4cc(O)cc(O)c4c3=O)C(O)C(O)C2O)C(O)C(O)C1O (stereo not given) | -0.2 | 2.7 | / | 0.2 | -0.8 | /
SMILES | FGF22 binding | ARNT-TACC3 inh | FN deposition inh | AF4-AF9 inh | ERp5 inh | PDI inh
Cc1[nH]c2ccccc2c1/C=N/NC(=O)c1cccc(S(=O)(=O)Nc2cccc(C(F)(F)F)c2)c1 | 43.0* | 0.3 | -5.5 | -0.8 | -2.5 | -10.9
O=C(NCCCN1CCOCC1)C(=O)c1c[nH]c2ccccc12 | -0.3 | 9.9 | 3.0 | -5.8 | 0.8 | 1.3
CCCC(=O)Nc1ccc2c(c1)C(=O)N(C)C[C@@H](OC)[C@H](C)CN(C(=O)Cc1cccnc1)[C@H](C)CO2 | 0.1 | -3.5 | -0.3 | -1.3 | 7.7 | /
O=C(N[C@@H]1CC[C@H](CCn2cc(C3CCCC3)nn2)O[C@H]1CO)c1cccnc1 | / | / | 0.6 | -7.7 | -2.5 | /
O=C(NN1C(=O)C2C(C1=O)C1C=CC2C12CC2)c1cccnc1 (stereo not given) | 43.7* | -0.7 | -7.3 | 0.2 | 5.2 | -9.1
O=C(O)CCCC[C@@H]1SC[C@@H]2NC(=O)N[C@@H]21 | 0.0 | -6.8 | / | 97.4* | 2.8 | /
Cc1ccc(C(F)(F)F)cc1NC(N)=S | 44.1* | 1.5 | 3.4 | -2.7 | -2.5 | 9.7
C/C=C/c1ccc([C@H]2[C@H](CO)N3C(=O)CN(Cc4ccccc4)C[C@@H]23)cc1 | / | / | / | 4.5 | -0.6 | /
COc1ccc(NC(=O)N(C)C[C@@H]2Oc3c(NS(=O)(=O)c4ccc(Cl)cc4)cccc3C(=O)N([C@@H](C)CO)C[C@H]2C)cc1 | 0.0 | -17.9 | -12.8 | -2.1 | -0.6 | /
COc1ccc(NC(=O)N(C)C[C@H]2Oc3ccc(NS(=O)(=O)c4c(C)noc4C)cc3CC(=O)N([C@H](C)CO)C[C@H]2C)cc1 | -0.2 | / | / | -30.3 | 9.2 | /
O=C(NN1C(=O)C2C(C1=O)C1C=CC2C12CC2)c1ccncc1 (stereo not given) | / | -2.3 | 7.9 | / | / | 1.1
COc1ccc2[nH]c(CN3CCN(C(C)C)C(CCO)C3)c(C)c2c1 (stereo not given) | 0.1 | -5.1 | -6.9 | 2.7 | -3.2 | -6.1
CO[C@H]1CN(C)C(=O)c2ccc(NS(=O)(=O)c3ccccc3Cl)cc2OC[C@H](C)NC[C@H]1C | 0.2 | -0.3 | -18.4 | -0.9 | 3.0 | /
Cc1ccc(C(=O)NCCN2C3=NC[C@H](Cc4ccc(O)cc4)N3C[C@H]2Cc2ccc(O)cc2)cc1Br | -0.4 | 28.5 | -2.5 | 29.3* | 0.8 | 39.7*
C/C(=N/NC(=O)c1ccccn1)c1ccncc1 | -0.2 | 12.6 | 10.7 | 0.3 | 0.9 | -4.1
CCCC(=O)Nc1ccc2c(c1)OC[C@@H](C)N(Cc1cncnc1)C[C@@H](C)[C@H](OC)CN(C)C2=O | / | / | 8.9 | / | / | /
CCOC(=O)Cc1n[nH]c(=O)c2ccccc12 | 0.2 | -2.2 | -1.0 | -2.8 | 0.9 | 0.1
CC(C)NC(=O)N[C@@H]1C=C[C@@H](CC(=O)N2CCCCC2)O[C@H]1CO | 0.1 | -6.8 | 0.6 | -2.0 | -1.4 | /
Cc1nn(-c2ccccc2)c(C)c1/C=C1\C(=O)N(C)C(=S)N1C | 43.3* | 20.9 | 5.6 | 18.9 | ? | 0.7
